Laboratory results taken from ChEMBL document CHEMBL1125291, “New 8-(trifluoromethyl)-substituted quinolones. The benefits of the 8-fluoro group with reduced phototoxic risk” (1992).
Converted amounts (≈) assume the structure as drawn.

Legend:
Escherichia coli [1] = assay: Minimum inhibitory concentration (MIC) against gram negative bacteria Escherichia coli Vogel.; format: functional; conditions: Escherichia coli; read-out: MIC
Outline: (§1)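 MICs were determined by standard broth microtitration against 11 Gram-positive and Gram-negative organisms, in µg/mL. Values come from duplicate or triplicate experiments and are accurate to ±50%.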

Pseudomonas aeruginosa [2] = assay: In vivo efficacy (s.c.) against Pseudomonas aeruginosa in mouse protection test; format: functional; conditions: Pseudomonas aeruginosa, sc; read-out: PD50
Outline: (§2)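 Acute lethal systemic infections in female Charles River CD-1 mice. A single dose was given at challenge, orally by gavage or by subcutaneous injection. PD50 (median protective dose, mg/kg) was determined.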

Mus musculus [3] = organism: Mus musculus; assay: Days of the first positive reaction in […] mice.; format: functional
Outline: (§3)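 Phototoxic skin reaction test in depilated female CD-1 mice. A single oral dose (gavage) or subcutaneous dose was given, followed 1 h later by 3 h of UVA exposure (320–400 nm). The regimen was repeated for up to 4 consecutive days, with initial doses of 30, 100 and 300 mg/kg. PTD50 was derived by the probit method. The first day of positive reaction and the no-effect dose were taken from the raw data.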

Mus musculus [4] = organism: Mus musculus; assay: Dose required to induce phototoxic reaction in 50% of mice by probit method at different dosage forms.; format: functional
Streptococcus pneumoniae [5] = assay: In vivo efficacy (s.c.) against Streptococcus pneumoniae SV-1 in mouse protection test; format: functional; conditions: Streptococcus pneumoniae, sc; read-out: PD50; outline: as §2
Staphylococcus aureus [6] = assay: Minimum inhibitory concentration (MIC) against gram positive bacteria Staphylococcus aureus UC-76.; format: functional; conditions: Staphylococcus aureus; read-out: MIC; outline: as §1
Streptococcus pyogenes [7] = assay: Minimum inhibitory concentration (MIC) against gram positive bacteria Streptococcus pyogenes C-203.; format: functional; conditions: Streptococcus pyogenes; read-out: MIC; outline: as §1
Mus musculus [8] = organism: Mus musculus; assay: Dose which has no effect to induce phototoxic reaction in 50% of mice by probit method.; format: functional
Streptococcus pneumoniae [9] = assay: In vivo efficacy (orally) against Streptococcus pneumoniae SV-1 in mouse protection test; format: functional; conditions: Streptococcus pneumoniae, po; read-out: PD50; outline: as §2
Pseudomonas aeruginosa [10] = assay: Minimum inhibitory concentration (MIC) against gram negative bacteria Pseudomonas aeruginosa UI-18.; format: functional; conditions: Pseudomonas aeruginosa; read-out: MIC; outline: as §1
Escherichia coli [11] = assay: In vivo efficacy in mouse protection test in Escherichia coli Vogel dose administered orally by gavage.; format: functional; conditions: Escherichia coli, po; read-out: PD50; outline: as §2
Streptococcus pyogenes [12] = assay: In vivo efficacy (s.c.) against Streptococcus pyogenes C-203 in mouse protection test; format: functional; conditions: Streptococcus pyogenes, sc; read-out: PD50; outline: as §2
Streptococcus pyogenes [13] = assay: In vivo efficacy (orally) against Streptococcus pyogenes C-203 in mouse protection test; format: functional; conditions: Streptococcus pyogenes, po; read-out: PD50; outline: as §2
Klebsiella pneumoniae = assay: Minimum inhibitory concentration (MIC) against gram negative bacteria Klebsiella pneumoniae MGH-2.; format: functional; conditions: Klebsiella pneumoniae; read-out: MIC; outline: as §1
Escherichia coli [14] = assay: In vivo efficacy in mouse protection test in Escherichia coli Vogel administered by subcutaneous injection.; format: functional; conditions: Escherichia coli, sc; read-out: PD50; outline: as §2
Streptococcus pneumoniae [15] = assay: Minimum inhibitory concentration (MIC) against gram positive bacteria Streptococcus pneumoniae SV-1.; format: functional; conditions: Streptococcus pneumoniae; read-out: MIC; outline: as §1
Mus musculus [16] = organism: Mus musculus; assay: Number of mice which show positive phototoxic reaction in 5 mice; format: functional
Escherichia coli [17] = assay: Minimum inhibitory concentration (MIC) against gram negative bacteria Escherichia coli H-560.; format: functional; conditions: Escherichia coli; read-out: MIC; outline: as §1
Enterococcus faecalis = assay: Minimum inhibitory concentration (MIC) against gram positive bacteria Streptococcus faecalis MGH-2.; format: functional; conditions: Enterococcus faecalis; read-out: MIC; outline: as §1
Mus musculus [18] = assay: Maximum tolerance dose was measured for phototoxic skin reaction by po administration; format: functional
[19] = Minimum inhibitory concentration (MIC) against gram negative bacteria Prot. rettgeri M-1771.; format: functional, Providencia rettgeri; conditions: Providencia rettgeri; read-out: MIC; outline: as §1
Staphylococcus aureus [20] = assay: Minimum inhibitory concentration (MIC) against gram positive bacteria Staphylococcus aureus H-228.; format: functional; conditions: Staphylococcus aureus; read-out: MIC; outline: as §1
Pseudomonas aeruginosa [21] = assay: In vivo efficacy (orally) against Pseudomonas aeruginosa in mouse protection test; format: functional; conditions: Pseudomonas aeruginosa, po; read-out: PD50; outline: as §2
Enterobacter cloacae = assay: Minimum inhibitory concentration (MIC) against gram negative bacteria Enterobacter cloacae MA-2646.; format: functional
Mus musculus [22] = organism: Mus musculus; assay: Number of mice which show positive phototoxic reaction.; format: functional; outline: as §3

Row | SMILES | MIC (Escherichia coli [1]) [µg/mL] | Day of first positve reaction (Mus musculus [3]) | PTD50 (Mus musculus [4]) [mg/kg] | MIC (Staphylococcus aureus [6]) [µg/mL] | MIC (Streptococcus pyogenes [7]) [µg/mL] | No effect dose (Mus musculus [8]) [mg/kg] | MIC (Pseudomonas aeruginosa [10]) [µg/mL] | ED50 (Escherichia coli [11]) [mg/kg] | ED50 (Streptococcus pyogenes [12]) [mg/kg] | ED50 (Streptococcus pyogenes [13]) [mg/kg] | MIC (Klebsiella pneumoniae) [µg/mL] | ED50 (Escherichia coli [14]) [mg/kg] | MIC (Streptococcus pneumoniae [15]) [µg/mL] | MIC (Escherichia coli [17]) [µg/mL] | MIC (Enterococcus faecalis) [µg/mL] | MTD (Mus musculus [18]) [mg/kg] | MIC [19] [µg/mL] | MIC (Staphylococcus aureus [20]) [µg/mL] | MIC (Enterobacter cloacae) [µg/mL] | also measured
1 | NC1CCN(c2cc3c(cc2F)c(=O)c(C(=O)O)cn3C2CC2)C1 (centres undefined) | 0.05 (≈ 0.151 µM) | 0 | >300 | 0.025 (≈ 0.0754 µM) | 0.1 (≈ 0.302 µM) | 300 | 0.1 (≈ 0.302 µM) | 3.4 | 11 | 97 | 0.05 (≈ 0.151 µM) | 0.5 | 0.05 (≈ 0.151 µM) | 0.006 (≈ 0.0181 µM) | 0.1 (≈ 0.302 µM) | 300 | 0.1 (≈ 0.302 µM) | 0.1 (≈ 0.302 µM) | 0.025 (≈ 0.0754 µM) | ED50 (Pseudomonas aeruginosa [2]): 5.4 mg/kg; ED50 (Streptococcus pneumoniae [5]): 23 mg/kg; ED50 (Streptococcus pneumoniae [9]): > 100 mg/kg; No. of pos rxns (Mus musculus [16]): 0; ED50 (Pseudomonas aeruginosa [21]): 49 mg/kg
2 | NC1CCCN(c2c(F)cc3c(=O)c(C(=O)O)cn(C4CC4)c3c2C(F)(F)F)C1 (centres undefined) | 0.1 (≈ 0.242 µM) | 0 | >100 | 0.025 (≈ 0.0605 µM) | 0.2 (≈ 0.484 µM) | 100 | 1.6 (≈ 3.87 µM) | 11.8 | 12 | 35 | 0.2 (≈ 0.484 µM) | 3.2 | 0.2 (≈ 0.484 µM) | 0.1 (≈ 0.242 µM) | 0.2 (≈ 0.484 µM) | 100 | 0.4 (≈ 0.968 µM) | 0.2 (≈ 0.484 µM) | 0.1 (≈ 0.242 µM) | No. of pos rxns (Mus musculus [22]): 0
